pEC50: −log10 of the molar value.
Legend:
HFF [1] = assay: Cytotoxicity against HFF cell; type: functional; conditions: Homo sapiens
Human betaherpesvirus 5 = assay: Antiviral activity against HCMV AD-169 replication; type: functional, organism-based; conditions: Human betaherpesvirus 5, AD-169
How it was run: (§1)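 Plaque reduction used HCMV AD-169 in HFF cells (plated 2 days ahead) or MCMV Smith in MEF cells (plated 1 day ahead), at 20-30 PFU/well in triplicate with 1 h adsorption. Infected cells were then given MEM (2% FBS) with compound diluted 1:5 from 100 µM. Plates ran 7 days (MCMV) or 8 days (HCMV) at 37 °C, followed by 6 h neutral red staining. EC50 is the concentration giving 50% plaque reduction.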

HFF [2] = assay: Selectivity index, CC50 in HFF cell/ EC50 against HCMV; type: functional
How it was run: (§2)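 Selectivity index is the ratio of CC50 (HFF neutral red uptake) to EC50 from the matching plaque reduction assay.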

HFF [3] = assay: Selectivity index, CC50 in HFF cell/ EC50 against MCMV; type: functional; how it was run: as §2
Murid betaherpesvirus 1 = assay: Antiviral activity against MCMV Smith replication; type: functional, organism-based; conditions: Murid betaherpesvirus 1, Smith; how it was run: as §1
Vaccinia virus = assay: Antiviral activity against Vaccinia virus Copenhagen replication in HFF cells; type: functional, organism-based; conditions: Orthopoxvirus vaccinia
HFF [4] = assay: Selectivity index, CC50 in HFF cell/ EC50 against vaccinia virus; type: functional; how it was run: as §2
Cowpox virus = assay: Antiviral activity against Cowpox virus Brighton replication in HFF cells; type: functional, organism-based
HFF [5] = assay: Selectivity index, CC50 in HFF cell/ EC50 against cowpox virus; type: functional; how it was run: as §2

| SMILES | CC50 (HFF [1]) | pEC50 (Human betaherpesvirus 5) | Selectivity index (HFF [2]) | Selectivity index (HFF [3]) | pEC50 (Murid betaherpesvirus 1) | pEC50 (Vaccinia virus) | Selectivity index (HFF [4]) | pEC50 (Cowpox virus) | Selectivity index (HFF [5]) |
| --- | --- | --- | --- | --- | --- | --- | --- | --- | --- |
| CCCCCCCC/C=C\CCCCCCCCOCCOP(=O)([O-])CO[C@H](CO)Cn1cnc2c(N)ncnc21.[Na+] | 6.3 µM | 8.52 | 2100 | 158 | 7.40 | 8.52 | 2100 | 8.15 | 900 |
| CCCCCCCCCCCCCCCCCCOCCOP(=O)([O-])CO[C@H](CO)Cn1cnc2c(N)ncnc21.[Na+] | 1.5 µM | 8.52 | 500 | 500 | 8.52 | – | 150 | – | 75 |
| Nc1ccn(C[C@@H](CO)OCP(=O)(O)O)c(=O)n1.O.O [CIDOFOVIR] | > 317 µM | 5.92 | >264 | >7925 | 7.40 | 4.60 | >12.5 | 4.51 | >10.3 |
| CCCCCCCCCCCCCCCCOCCCOP(=O)(O)CO[C@H](CO)Cn1ccc(N)nc1=O [BRINCIDOFOVIR] | – | 9.05 | – | – | 9.05 | 7.10 | – | 7.22 | – |
| CCCCCCCC/C=C\CCCCCCCCOCCCOP(=O)([O-])CO[C@H](CO)Cn1cnc2c(N)ncnc21.[Na+] | 74.8 µM | 8.52 | 25000 | 750 | 7.00 | 7.74 | 4156 | 7.47 | 2200 |
| CCCCCCCCCCCCCCCCCCOCCOP(=O)(O)CO[C@H](CO)Cn1ccc(N)nc1=O | – | 9.05 | – | – | 9.00 | 6.70 | – | 6.52 | – |
| Nc1ncnc2c1ncn2C[C@@H](CO)OCP(=O)(O)O | > 289 µM | 6.09 | >352 | >181 | 6.80 | – | >107 | – | >72 |
| CCCCCCCCCCCCCCCCOCCCOP(=O)([O-])CO[C@H](CO)Cn1cnc2c(N)ncnc21.[Na+] | 9.7 µM | 8.52 | 3233 | 485 | 8.70 | – | 970 | – | 485 |
